Series [1] relates to MHCC97-H cells' subcutaneous tumor. The experiment in a line: Nude mice subcutaneous tumor model. In kind it is in vivo. The following applies: oral; for Tumor Volumes IC50 Values, Solvent control / Tumor Weights IC50 Values, Solvent control / Tumor Volumes IC50 Values, Compound 4 / Tumor Weights IC50 Values, Compound 4: every 2 days, 30 days; for Tumor Volumes IC50 Values, Solvent control / Tumor Weights IC50 Values, Solvent control: agent alone; for Tumor Volumes IC50 Values, Compound 4 / Tumor Weights IC50 Values, Compound 4: agent combined with compound 4 (1 mg/kg). An outline of the steps: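 MHCC97-H cells injected subcutaneously into 4–5-week-old nude mice. Dosing started 4–5 days later as oral liquids formulated with PEG and Tween 80, given orally every 2 days (15 doses over 30 days). Test compound at 1 mg/kg; sorafenib at 0.5 or 2 mg/kg. Tumours then excised. Volume = length × width²/2; weight measured on a balance. Inhibitory rates calculated from volume and weight.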

In a further series the test system is phospho-p70S6K (Thr389). Briefly: Western blot, phosphorylation of P70S6K1. In kind it is cell-based, human. The note with it: MHCC97-H cells; for phosphorylation of P70S6K1 (Western blot): 1 μmol/L. Background: In western blotting, separated proteins are transferred to a membrane and probed.
For a further series, the system named is phospho-AKT. The experiment in a line: Western blot, phosphorylation of AKT. In kind it is cell-based, human. The following applies: MHCC97-H cells; for phosphorylation of AKT (Western blot): 1 μmol/L. A digest of the protocol:
(§1)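 MHCC97-H cells (5 × 10^6 per 75T flask) pretreated 12 h with solvent, test compound or reference pathway inhibitors, each at 1 μmol/L, then incubated 24 h. RIPA lysates quantified by BCA; 40 μg protein run on 10–12% SDS-PAGE. Blocking in 5% skim milk/TBS-0.1% Tween-20; rabbit primary antibodies (1:1000, 4°C) against phospho-p70S6K Thr389, phospho-AKT Ser473/Thr308, phospho-ERK and total proteins; β-actin loading control.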

The subject of the next series is phospho-ERK. The experiment in a line: Western blot, phosphorylation of ERK. In kind it is cell-based, human. The following applies: MHCC97-H cells, 1 μmol/L. A digest of the protocol:
as §1

Another series concerns MHCC97-H cells. The experiment in a line: MTT cell-survival examination. The following applies: compound 4 at 0.03 μmol/L (30 nmol/L). In kind it is cell-based. An outline of the steps:
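MHCC97-H seeded at 5 × 10^3 cells/well in DMEM + 10% FBS, 37°C, 5% CO2, 24 h. MTT read at OD 490 nm; inhibition = (control − treated)/control × 100%; IC50 calculated from inhibitory rates.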

A further series has as its system advanced HCC patients. Briefly: Clinical outcome of sorafenib treatment by mTOR mRNA expression. The note with it: sorafenib-treated advanced HCC patients. In kind it is in vivo, human.
For series [2] the following is noted: stated in introduction, no reference given; cited from earlier work.

As a reminder, the logP is a log measure of how a compound divides between an organic and an aqueous phase.

SMILES strings stand for the structures.

For the molecule `COc1cc2c(Oc3ccc4[nH]c(C)cc4c3F)ccnc2cc1OCC1(N)CC1` [Anlotinib], in series [1], the “Tumor Volumes IC50 Values, Solvent control” value came out at 1.70 ± 0.54 mg/kg; the “Tumor Weights IC50 Values, Solvent control” value was 1.60 ± 0.71 mg/kg; the “Tumor Volumes IC50 Values, Compound 4” value amounted to 0.44 ± 0.23 mg/kg; the “Tumor Weights IC50 Values, Compound 4” value amounted to 0.42 ± 0.07 mg/kg.

For `N#CC1(c2ccc(NC(=O)c3cccnc3NCc3ccncc3)cc2)CCCC1` [Apatinib], in series [1], the “Tumor Volumes IC50 Values, Solvent control” value was 1.95 ± 0.55 mg/kg; the “Tumor Weights IC50 Values, Solvent control” value stood at 1.65 ± 0.09 mg/kg; the “Tumor Volumes IC50 Values, Compound 4” value amounted to 0.53 ± 0.20 mg/kg; the “Tumor Weights IC50 Values, Compound 4” value was 0.59 ± 0.07 mg/kg.

As to `C[C@@H]1CCN(C(=O)CC#N)C[C@@H]1N(C)c1ncnc2[nH]ccc12` [CP690550], the “phosphorylation of P70S6K1 (Western blot)” value in the series on phospho-p70S6K (Thr389) is given as “does not affect”. Also, in the series on phospho-AKT, the “phosphorylation of AKT (Western blot)” value is on record as “does not affect”. Moreover, the “ERK phosphorylation (Western blot)” value in the series with phospho-ERK was “does not affect”.

`CC(C)(C)OC(=O)Nc1ccc(-c2nc(N3CCOCC3)c3ncn(CCC4OCCO4)c3n2)cc1` [Compound 4, tert-butyl (4-(9-(2-(1,3-dioxolan-2-yl)ethyl)-6-morpholino-9H-purin-2-yl)phenyl)carbamate]: the “cytotoxicity on MHCC97-H cells” value with MHCC97-H cells is “no obvious cytotoxicity”. Besides, in the series with phospho-p70S6K (Thr389), the “inhibitory activity on mTORC1 (phospho-p70S6K1, Western blot)” value is “definite inhibitory effect” and the “phosphorylation of P70S6K1 (Western blot)” value is listed as “only inhibited the phosphorylation of P70S6K1”. The “inhibition of activation of mTOR kinase (phosphorylation of P70S6K1) in cells” value in the series on phospho-p70S6K (Thr389) (compound 4 at 0.03 μmol/L (30 nmol/L)) is listed as “significantly inhibited the activation of mTOR”. Further, in the series on phospho-AKT, the “inhibitory activity on mTORC2 (phospho-AKT SER473, Western blot)” value was “weaker than that on mTORC1” and the “phosphorylation of AKT (Western blot)” value is reported as “did not affect PI3K or AKT”. Besides, in the series on phospho-ERK, the “ERK phosphorylation (Western blot)” value is “did not show a significant inhibitory effect”. Besides, the “MHCC97-H cells' subcutaneous growth” value in series [1] (compound 4 alone at 1 mg/kg) is reported as “without significantly affecting”. The “activation of mTOR in vivo” value in series [1] (compound 4 at 1 mg/kg) is “significantly inhibited the activation of mTOR”.

Turning to `CC(C)(C)c1nc(-c2cccc(NS(=O)(=O)c3c(F)cccc3F)c2F)c(-c2ccnc(N)n2)s1` [GSK2118436], in the series with phospho-ERK, the “ERK phosphorylation (Western blot)” value is on record as “significantly inhibited ERK phosphorylation”.

On to `O=c1cc(N2CCOCC2)oc2c(-c3ccccc3)cccc12` [LY294002], for which the “phosphorylation of P70S6K1 (Western blot)” value in the series with phospho-p70S6K (Thr389) was “significantly inhibited”. Moreover, in the series on phospho-AKT, the “phosphorylation of AKT (Western blot)” value is listed as “significantly inhibited”.

As for `COc1cc2nccc(Oc3ccc(NC(=O)NC4CC4)c(Cl)c3)c2cc1C(N)=O` [Lenvatinib], in series [1], the “Tumor Volumes IC50 Values, Solvent control” value amounted to 0.70 ± 0.25 mg/kg; the “Tumor Weights IC50 Values, Solvent control” value is 0.78 ± 0.58 mg/kg; the “Tumor Volumes IC50 Values, Compound 4” value is 0.10 ± 0.05 mg/kg; the “Tumor Weights IC50 Values, Compound 4” value was 0.10 ± 0.01 mg/kg.

Turning to `CNC(=O)c1cc(Oc2ccc(NC(=O)Nc3ccc(Cl)c(C(F)(F)F)c3)c(F)c2)ccn1` [Regorafenib], in series [1], the “Tumor Volumes IC50 Values, Solvent control” value worked out at 0.92 ± 0.48 mg/kg; the “Tumor Weights IC50 Values, Solvent control” value worked out at 1.22 ± 0.72 mg/kg; the “Tumor Volumes IC50 Values, Compound 4” value is 0.43 ± 0.10 mg/kg; the “Tumor Weights IC50 Values, Compound 4” value was determined as 0.55 ± 0.10 mg/kg.

For `CNC(=O)c1cc(Oc2ccc(NC(=O)Nc3ccc(Cl)c(C(F)(F)F)c3)cc2)ccn1` [Sorafenib], in series [1], the “Tumor Volumes IC50 Values, Solvent control” value stood at 1.30 ± 0.48 mg/kg; the “Tumor Weights IC50 Values, Solvent control” value amounted to 1.57 ± 0.41 mg/kg; the “Tumor Volumes IC50 Values, Compound 4” value came out at 0.17 ± 0.03 mg/kg; the “Tumor Weights IC50 Values, Compound 4” value was 0.15 ± 0.04 mg/kg. Further, in the series with advanced HCC patients (mTOR mRNA High (n = 40)), the “OS (overall survival), median” value is reported as 10.0 M and the “TTP (time to progress), median” value amounted to 8.0 M. Also, in the series with advanced HCC patients (mTOR mRNA Low (n = 12)), the “OS (overall survival), median” value is recorded as 16.0 M and the “TTP (time to progress), median” value came out at 12.0 M.

Turning to `CO[C@H]1C[C@@H]2CC[C@@H](C)[C@@](O)(O2)C(=O)C(=O)N2CCCC[C@H]2C(=O)O[C@H]([C@H](C)C[C@@H]2CC[C@@H](OCCO)[C@H](OC)C2)CC(=O)[C@H](C)/C=C(\C)[C@@H](O)[C@@H](OC)C(=O)[C@H](C)C[C@H](C)/C=C/C=C/C=C/1C` [everolimus], the logP in series [2] is given as > 6.

Consider `CO[C@H]1C[C@@H]2CC[C@@H](C)[C@@](O)(O2)C(=O)C(=O)N2CCCC[C@H]2C(=O)O[C@H]([C@H](C)C[C@@H]2CC[C@@H](O)[C@H](OC)C2)CC(=O)[C@H](C)/C=C(\C)[C@@H](O)[C@@H](OC)C(=O)[C@H](C)C[C@H](C)/C=C/C=C/C=C/1C` [rapamycin], for which the logP in series [2] is given as > 6.

Source of the values: publication PMC7394584 (OncoTargets and therapy, 2020).
